Laboratory results reported in ChEMBL document CHEMBL4229369, “Design, synthesis and antitubercular evaluation of benzothiazinones containing a piperidine moiety” (Eur J Med Chem, 2018).
≈ marks a conversion by molar mass, not a printed value.

How the values were obtained:
[1] = tested on: Mycobacterium tuberculosis; test: Antitubercular activity against Mycobacterium tuberculosis H37Rv ATCC27395 after 7 days by Alamar blue assay; type: functional; details: 168 h
Method in brief: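 Inoculum grown to late log phase in Middlebrook 7H9 with 0.2% glycerol, 0.05% Tween 80 and 10% ADC, then washed in PBS, filtered through 8 µm to remove clumps and frozen at -80 °C. Twofold compound dilutions in 7H9-ADC-TG with 2 × 10⁵ CFU per well, 37 °C. Alamar blue and Tween 80 added on day 7, read after 16-24 h (ex 530/em 590 nm). MIC is the lowest concentration giving ≥90% fluorescence reduction versus bacterium-only controls.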

[2] = MRT in ICR mouse at 50 mg/kg, po administered as single dose by HPLC analysis; type: ADME, organism-based; details: in vivo
Method in brief: (§1)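 SPF female ICR mice (20-25 g), fasted overnight, 3 per group; single oral dose 50 mg/kg as suspension in 0.5% CMC. Jugular vein blood at 0.25, 0.5, 1, 2, 4, 6, 8 and 24 h; serum stored at −20 °C, protein removed with acetonitrile, supernatant dried, redissolved in acetonitrile and analysed by HPLC. Parameters derived directly from the experimental data.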

[3] = Half life in ICR mouse at 50 mg/kg, po administered as single dose by HPLC analysis; type: ADME, organism-based; details: in vivo; method in brief: as §1
[4] = Tmax in ICR mouse at 50 mg/kg, po administered as single dose by HPLC analysis; type: ADME, organism-based; details: in vivo; method in brief: as §1
[5] = AUC (0 to infinity) in ICR mouse at 50 mg/kg, po administered as single dose by HPLC analysis; type: ADME, organism-based; parameters: dose 50 mg/kg, route oral, time infinity; details: in vivo; method in brief: as §1
[6] = Cmax in ICR mouse at 50 mg/kg, po administered as single dose by HPLC analysis; type: ADME, organism-based; parameters: dose 50 mg/kg, route oral; details: in vivo; method in brief: as §1

Row | Compound | MIC90 [1] | also measured
1 | O=c1nc(N2CCC(CN3CCC4(CC3)OCCO4)CC2)sc2c([N+](=O)[O-])cc(C(F)(F)F)cc12 | 3.71 mg/L (≈ 7.21 µM) | –
2 | CN(C1CCCCC1)C1CCN(c2nc(=O)c3cc(C(F)(F)F)cc([N+](=O)[O-])c3s2)CC1 | 0.973 mg/L (≈ 2.07 µM) | –
3 | CC1CCCCN1CC1CCN(c2nc(=O)c3cc(C(F)(F)F)cc([N+](=O)[O-])c3s2)CC1 (stereo unspecified) | 1.92 mg/L (≈ 4.08 µM) | –
4 | O=c1nc(N2CCC(CN3CCCCC3)CC2)sc2c([N+](=O)[O-])cc(C(F)(F)F)cc12 | 0.481 mg/L (≈ 1.05 µM) | –
5 | CCN(CC)CC1CCN(c2nc(=O)c3cc(C(F)(F)F)cc([N+](=O)[O-])c3s2)CC1 | 1.82 mg/L (≈ 4.11 µM) | –
6 | O=c1nc(N2CCC(CN3CCCCCC3)CC2)sc2c([N+](=O)[O-])cc(C(F)(F)F)cc12 | 1.32 mg/L (≈ 2.81 µM) | –
7 | O=c1nc(N2CCC(NC3CCCCC3)CC2)sc2c([N+](=O)[O-])cc(C(F)(F)F)cc12 | 0.959 mg/L (≈ 2.1 µM) | –
8 | O=c1nc(N2CCC(CN3CCC(O)CC3)CC2)sc2c([N+](=O)[O-])cc(C(F)(F)F)cc12 | 1.96 mg/L (≈ 4.15 µM) | –
9 | CC1CCN(CC2CCN(c3nc(=O)c4cc(C(F)(F)F)cc([N+](=O)[O-])c4s3)CC2)CC1 | 0.488 mg/L (≈ 1.04 µM) | –
10 | O=c1nc(N2CCC(CN3CCC(C(F)(F)F)CC3)CC2)sc2c([N+](=O)[O-])cc(C(F)(F)F)cc12 | < 0.016 mg/L | MRT [2]: 4.26 h; half-life [3]: 3.3 h; Tmax [4]: 0.25 h; AUC(0-inf) [5]: 2.49 µg·h/mL; Cmax [6]: 1.17 µg/mL
11 | O=c1nc(N2CCC(CN3CCCC3)CC2)sc2c([N+](=O)[O-])cc(C(F)(F)F)cc12 | 3.58 mg/L (≈ 8.09 µM) | –
12 | CN1CCN(CC2CCN(c3nc(=O)c4cc(C(F)(F)F)cc([N+](=O)[O-])c4s3)CC2)CC1 | 7.84 mg/L (≈ 16.6 µM) | –
13 | CC1CCCN(CC2CCN(c3nc(=O)c4cc(C(F)(F)F)cc([N+](=O)[O-])c4s3)CC2)C1 (stereo unspecified) | 0.241 mg/L (≈ 0.512 µM) | –
14 | NNC(=O)c1ccncc1 [ISONIAZID] | 0.037 mg/L (≈ 0.27 µM) | –
15 | O=c1nc(N2CCN(CC3CCCCC3)CC2)sc2c([N+](=O)[O-])cc(C(F)(F)F)cc12 [MACOZINONE] | < 0.016 mg/L | –
16 | CO[C@H]1/C=C/O[C@@]2(C)Oc3c(C)c(O)c4c(O)c(c(/C=N/N5CCN(C)CC5)c(O)c4c3C2=O)NC(=O)/C(C)=C\C=C\[C@H](C)[C@H](O)[C@@H](C)[C@@H](O)[C@@H](C)[C@H](OC(C)=O)[C@@H]1C [RIFAMPIN] | 0.084 mg/L (≈ 0.102 µM) | –
